Bioassay records (PubChem)
ABHD4 inh = ABHD4 (mouse) inhibition, primary FP screen; AID 720543; Q8VD66; purified mABHD4, FP-Rh probe fluorescence polarization; inhibition, % at 8.92 µM; 370,000 compounds, 0.54% hits;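 active means inhibition exceeding the mean over every tested compound plus 3 SD, cut at about 30% in these data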
Target sequence (Q8VD66 whole entry, looked up): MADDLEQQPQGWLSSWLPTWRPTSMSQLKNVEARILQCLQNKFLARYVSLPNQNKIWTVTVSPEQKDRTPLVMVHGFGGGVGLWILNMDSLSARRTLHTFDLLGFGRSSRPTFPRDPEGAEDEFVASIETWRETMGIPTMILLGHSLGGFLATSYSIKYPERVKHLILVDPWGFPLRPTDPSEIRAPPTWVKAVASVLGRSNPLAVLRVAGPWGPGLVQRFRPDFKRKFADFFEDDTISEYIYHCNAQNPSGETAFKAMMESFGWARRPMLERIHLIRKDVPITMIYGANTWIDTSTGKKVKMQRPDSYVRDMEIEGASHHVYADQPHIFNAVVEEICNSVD
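Test system: mABHD4 protein; Read-out basis: % inhibition; Incubation: 45 min + 60 min at 25 °C; Repeats: single replicate; Technique: fluorescence polarization with parallel and perpendicular emission, 525/598 nm; Compound: 8.92 µM, single dose; Benchmarks: full inhibition S159A mutant plus DMSO, zero as sample-well median.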
PRMT1 inh = PRMT1 (human) inhibition, primary screen | Q99873 | recombinant PRMT1, activity-based probe fluorescence polarization | inhibition, % at 2.79 µM | 370,000 compounds, 1.3% hits;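 active means inhibition above about 21% made by adding two undisclosed values, limit read from the data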
Target sequence (Q99873 whole entry, looked up): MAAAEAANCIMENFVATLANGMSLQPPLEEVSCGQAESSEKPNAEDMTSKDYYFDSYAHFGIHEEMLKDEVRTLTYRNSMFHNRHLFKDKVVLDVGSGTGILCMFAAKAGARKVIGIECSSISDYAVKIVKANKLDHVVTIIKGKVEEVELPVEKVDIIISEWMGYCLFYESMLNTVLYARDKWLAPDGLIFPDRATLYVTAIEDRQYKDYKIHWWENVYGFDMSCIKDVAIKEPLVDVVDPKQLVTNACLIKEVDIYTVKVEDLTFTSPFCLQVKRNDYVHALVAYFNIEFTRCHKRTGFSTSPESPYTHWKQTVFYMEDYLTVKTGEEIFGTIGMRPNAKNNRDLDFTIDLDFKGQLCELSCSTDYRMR
SIAE primary = blocks human sialic acid acetylesterase. inhibition, % at 9.66 µM. 370,000 compounds, 0.69% hits. Q9HAT2. SIAE FP-Rh probe binding, fluorescence polarization;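 active means inhibition above a cutoff: mean of compounds within the control limits plus 3 SD of those, cut at about 17% in these data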
HTRA1 inh = HTRA1 (human) protease inhibition. inhibition, % at 5.96 µM. Q92743. AID 504803. recombinant HTRA1, FP-rhodamine activity-based probe, fluorescence polarization. 340,000 compounds, 0.5% hits; in the data active means inhibition above about 36%
TCR-CD3 inh = inhibitors of human TCR-CD3 interaction; TAMRA-labeled TCR probe fluorescence, biochemical; 360,000 compounds, 0.37% hits; inhibition, % at 9.4 µM; in the data active means inhibition above about 19%;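 further: recombinant mutant TCR 2C K166C tagged with TAMRA read by polarization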
PRMT1 inh conf = PRMT1 (human) inhibition, FP confirmation. shares compounds with PRMT1 inh. recombinant His-PRMT1, activity-based probe fluorescence polarization. inhibition, % at 2.79 µM. 3,300 compounds, 42% hits. AID 687036;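 active means mean inhibition across replicates above the hit cutoff derived for the earlier primary screen, cut at about 22% in these data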
Large screens that a line does not name were inactive (follow-up assays come after a bar, where shown). A selection: hits, their analogues and other compounds. The true share with any hit is near 2.5%.

Cc1ccc(S(=O)(=O)NNC(=S)Nc2ccc(Cl)cc2)cc1	none
Cc1cccc(OCC(=O)NN2C(=O)C3C4C=CC(O4)C3C2=O)c1 (centres undefined)	none
O=C(CCN1CCC(c2ccccc2)C1)c1ccc2c(c1)OCCO2 (centres undefined)	PRMT1 inh 36.4 | PRMT1 inh conf inactive
Nc1c(C(=O)NC2CCCC2)sc2nc(-c3cccs3)ccc12	PRMT1 inh 53.4 | PRMT1 inh conf inactive
Cn1c(CS/C(N)=N/N=C/c2ccccc2)c(Br)c(=O)n1-c1ccccc1	PRMT1 inh 42.0 | PRMT1 inh conf 55.7
CS(=O)(=O)c1ccc(S(=O)CC(=O)OCc2ccccc2)c([N+](=O)[O-])c1 (centres undefined)	PRMT1 inh 65.7 | PRMT1 inh conf 33.5
Brc1ccc(C2NCCS2)cc1 (centres undefined)	PRMT1 inh 32 | PRMT1 inh conf inactive
O=C(NNc1nc(-c2ccccc2)cs1)c1cccs1	PRMT1 inh 50.7 (no result: HTRA1 inh) | PRMT1 inh conf inactive
COC(=O)[C@]12C[C@H](CC(=O)N3CCSCC3)C(=O)N(Cc3ccc(Cl)cc3Cl)C1=C[C@H](C1CCCC1)O[C@@H]2C	none (no result: HTRA1 inh, TCR-CD3 inh)
COC(=O)[C@]12C[C@H](CC(=O)N3CCN(C(=O)C4CC4)CC3)C(=O)N(Cc3ccco3)C1=C[C@H](C(C)C)O[C@@H]2C1CC1	none (no result: HTRA1 inh, TCR-CD3 inh)
CN(C)S(=O)(=O)c1cccc(C(=O)N/N=C\c2cccc(C#N)c2)c1	none (no result: HTRA1 inh, TCR-CD3 inh)
CCCC(=O)OCCNc1cc(Sc2nc3ccccc3[nH]2)c2nonc2c1[N+](=O)[O-]	PRMT1 inh 67 | PRMT1 inh conf 73
Cc1nn(CCc2nc(-c3ccco3)cs2)c2[nH]c(=O)cc(C(F)(F)F)c12	PRMT1 inh 33.7 | PRMT1 inh conf inactive
O=C(CSc1nccc(=O)[nH]1)Nc1cccc(S(=O)(=O)N2CCOCC2)c1	PRMT1 inh 45 | PRMT1 inh conf 32
O=C(CSc1nnc(-c2ccccc2)n1-c1ccccc1)Nc1cccc2ccccc12	none (no result: HTRA1 inh, TCR-CD3 inh)
CC(=O)Nc1scc(C)c1-c1nc2ccccc2s1	none
Cc1ccccc1C(=O)NC1CCCCN(Cc2cccc(Cl)c2)C1=O (centres undefined)	none (no result: HTRA1 inh, TCR-CD3 inh)
CN(C)c1ccc(/C=N\NC(=S)SCN2C(=O)C3CCC(C)(C2=O)C3(C)C)cc1 (centres undefined)	PRMT1 inh 43.5 | PRMT1 inh conf inactive
COc1ccc(N2C(=O)CC(Sc3ncn[nH]3)C2=O)c(OC)c1 (centres undefined)	PRMT1 inh 89.0 | PRMT1 inh conf 35.9
COCCN(C(=S)Nc1ccc(OC)c(Cl)c1)C1CCN(C(C)C)CC1	none
O=C(COC(=O)c1cc(-c2cccs2)nc2ccccc12)NCc1ccco1	none
CC(=O)Nc1ccc(SCC(=O)Nc2ccc3c(c2)OCCO3)cc1	PRMT1 inh 58 | PRMT1 inh conf 54
S=c1[nH]nc(-c2cc(-c3ccccc3)n[nH]2)n1/N=C/c1ccc(Br)s1	PRMT1 inh 27.9 | PRMT1 inh conf inactive
COc1ccc(Cc2c(-c3ccco3)nc3ccc(Br)cn23)c(C)c1	PRMT1 inh 31 (no result: HTRA1 inh) | PRMT1 inh conf inactive
COc1ccccc1OCC(=O)Nc1nnc(-c2ccco2)s1	PRMT1 inh 73 | PRMT1 inh conf inactive
COC(=O)[C@]12C[C@H](CC(=O)NCc3cccc(C(F)(F)F)c3)C(=O)N(Cc3ccc(Cl)cc3Cl)C1=C[C@H](COCc1ccccc1)O[C@@H]2C	none (no result: HTRA1 inh, TCR-CD3 inh)
COC(=O)c1ccc2nc(-c3ccco3)c(Cc3ccc(C)cc3)n2c1	PRMT1 inh 33.8 (no result: HTRA1 inh) | PRMT1 inh conf inactive
Nc1ncnc2c1ncn2[C@@H]1O[C@H](C(=O)N2CCN(c3nc4ccccc4o3)CC2)[C@@H](O)[C@H]1O	none (no result: HTRA1 inh)
O=C(c1ccoc1)N1CCN(c2cc(-c3ccco3)nc3cc(-c4ccco4)nn23)CC1	PRMT1 inh 33.9 (no result: HTRA1 inh, TCR-CD3 inh) | PRMT1 inh conf inactive
CCC(=O)OCCNc1cc(Sc2nccn2C)c2nonc2c1[N+](=O)[O-]	PRMT1 inh 43 | PRMT1 inh conf 65
COc1ccc(-c2cc(C(=O)NN=Cc3cccn3C)[nH]n2)cc1	none (no result: HTRA1 inh, TCR-CD3 inh)
Cc1ccc(C(=O)N/C(=C\c2ccccc2)C(=O)NCC2CCCO2)cc1 (centres undefined)	none
CCOc1ccccc1NC(=S)N(CCCN1CCOCC1)Cc1cn(C)c2ccccc12	none
Fc1cccc(CNC(=S)OC2CCC23CCC(c2ccccc2)CC3)c1 (centres undefined)	none (no result: HTRA1 inh, TCR-CD3 inh)
Cc1sc(NC(=O)CSc2nc(N)cc(N)n2)c(C#N)c1C	none
CN1/C(=C\C(=O)c2cccs2)Sc2ccccc21	PRMT1 inh 42.0 | PRMT1 inh conf inactive
CCCC1CCC2(CC1)CCC2OC(=S)Nc1ccccc1 (centres undefined)	none (no result: HTRA1 inh, TCR-CD3 inh)
CCN(CC)CCSc1nc(O)c(-c2ccccc2)c(=O)n1-c1ccccc1	PRMT1 inh 25 | PRMT1 inh conf inactive
CCNc1nc(NC(C)(C)C)nc(N2CCCC2)n1	PRMT1 inh 32 | PRMT1 inh conf inactive
Cc1nnc(SCC(=O)Nc2sc3c(c2C(N)=O)CCC(C)C3)[nH]c1=O (centres undefined)	PRMT1 inh 26 | PRMT1 inh conf 51
O=C(C1=NN[C@@H]2C(=O)N(c3ccccc3C(F)(F)F)C(=O)[C@H]12)c1cnccn1	none
Cc1ccc(/C=C/C(=O)c2ccc(O)cc2)cc1	none
Cc1ccccc1CN1CCCCC(NC(=O)c2ccc(COc3ccccc3)cc2)C1=O (centres undefined)	none (no result: HTRA1 inh, TCR-CD3 inh)
CN(C)S(=O)(=O)c1cccc(N=C2NN=C(c3ccccc3)CS2)c1	PRMT1 inh 54 (no result: HTRA1 inh) | PRMT1 inh conf 39
CC1=C(C(=O)O)N2C(=O)C(NC(=O)c3c(F)cccc3F)C2SC1 (centres undefined)	none
O=C(CCn1nnc(-c2cccs2)n1)NCc1cccs1	none (no result: HTRA1 inh, TCR-CD3 inh)
COc1cccc2cc3c(nc12)C[C@@H]1CCCC(=O)N2CCC[C@@]12C3	none (no result: HTRA1 inh, TCR-CD3 inh)
CCCC(C)NC(=O)CC1Oc2ccccc2NC1=O (centres undefined)	none (no result: HTRA1 inh, TCR-CD3 inh)
CC1=C(C(=O)O)N2C(=O)C(NC(=O)c3nn(C)c(C)c3Cl)C2SC1 (centres undefined)	PRMT1 inh 28.7 | PRMT1 inh conf 38.2
CC(C)(C)c1ccc(-c2noc(CCC(=O)NC3CC3)n2)cc1	none (no result: HTRA1 inh, TCR-CD3 inh)
O=C(O)c1ccc(C2NCC(c3ccccc3Cl)c3c2[nH]c2ccccc32)cc1 (centres undefined)	none
Cc1ccc(Cc2c(-c3ccco3)nc3ccc(Br)cn23)cc1	PRMT1 inh 31 (no result: HTRA1 inh) | PRMT1 inh conf inactive
COC(=O)c1ccc(S(=O)(=O)N2CCC(NC(=O)COc3ccc(F)cc3)CC2)cc1	none (no result: HTRA1 inh, TCR-CD3 inh)
CC(C)CN1C(=O)[C@]2(CC(=O)N(C)C2c2ccccc2)c2cc(-n3cc(CCCC#N)nn3)ccc21 (some centres undefined)	none (no result: HTRA1 inh, TCR-CD3 inh)
CC(C)CN(C(=O)COC(=O)CCCc1nc2ccccc2s1)c1c(N)n(Cc2ccccc2)c(=O)[nH]c1=O	none
FC(F)(F)c1cccc(N2CCN(C3=Nc4ccccc4Sc4ccccc43)CC2)c1	none (no result: HTRA1 inh, TCR-CD3 inh)
COc1cc(/C=C2\C(=O)NN(c3ccc(C)cc3)C2=O)cc([N+](=O)[O-])c1O	PRMT1 inh 29.7 | PRMT1 inh conf inactive
O=C(O)c1cccc(N2C(=O)C=CC2=O)c1	PRMT1 inh 59.2 | PRMT1 inh conf 84.3
Cc1ccc(C(CC(=O)c2ccco2)SCCO)cc1 (centres undefined)	PRMT1 inh 28 | PRMT1 inh conf 32
